# Experimental data as given in ChEMBL document CHEMBL5724801, “EUbOPEN Chemogenomics Library - Multiplex” (2024).
# Several values for one entry are separate records, joined by “and”; a condition that tells them apart may be missing. Equal entries are not always repeated.
# System: HEK-293T
# Assay: Multiplex assay against HEK293T
# Format: toxicity, cell-based
# Details: human, 12 h, 1 µM, compound concentration 1 uM
# Outline: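 Imaging took place on a CQ1 microscope at 37°C and 5% CO2 once compound had been added to live cells stained at seeding with Hoechst33342, BioTracker Green Microtubule Cytoskeleton Dye, MitoTracker Red and Annexin V Alexa Fluor 680. CellPathfinder machine-learning gating classed cells as Hoechst high-intensity objects or normal cells, classed normal cells as having healthy, pyknosed or fragmented nuclei, and classed pyknosed cells as mitotic or apoptotic. Tubulin, mitochondrial-mass and membrane-permeability phenotypes are per cents of the healthy-nucleus cells.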
SMILES,Population Apoptotic (%),Population Fragmented Nuclei (%),Population Healthy Nuclei (%),Population Hoechst High Intensity Objects (%),Population Membrane Permeable-Phenotype (%),Population Mitochondria Different-Phenotype (%),Population Mitotic Cells (%),Population Normal (%),Population Pyknosed Nuclei (%),Population Tubulin-Different-Phenotype (%)
C[C@@H]1C[C@H]2[C@@H]3CCC4=CC(=O)C=C[C@]4(C)[C@@]3(F)[C@@H](O)C[C@]2(C)[C@@]1(O)C(=O)CO [DEXAMETHASONE],37% and 53%,8% and 7%,78% and 80%,2% and 8%,1% and 0%,45% and 62%,62% and 46%,97% and 91%,12%,24% and 26%
N[C@](CC1c2ccccc2Oc2ccccc21)(C(=O)O)[C@H]1C[C@@H]1C(=O)O,38% and 54%,6% and 7%,83% and 79%,7% and 5%,0%,43% and 58%,61% and 45%,92% and 94%,10% and 12%,27% and 25%
Cc1noc(-c2ccc(-c3ccc(CC(=O)O)cc3)cc2)c1NC(=O)O[C@H](C)c1ccccc1Cl,29% and 59%,7% and 4%,79% and 77%,5% and 11%,0%,38% and 69%,70% and 40%,94% and 88%,13% and 17%,29% and 28%

# Same assay, conditions: human, 12 h, 1 µM, compound concentration 1 uM
row,SMILES,Total Cell Count
1,C[C@@H]1C[C@H]2[C@@H]3CCC4=CC(=O)C=C[C@]4(C)[C@@]3(F)[C@@H](O)C[C@]2(C)[C@@]1(O)C(=O)CO [DEXAMETHASONE],420 and 372
2,N[C@](CC1c2ccccc2Oc2ccccc21)(C(=O)O)[C@H]1C[C@@H]1C(=O)O,447 and 270
3,Cc1noc(-c2ccc(-c3ccc(CC(=O)O)cc3)cc2)c1NC(=O)O[C@H](C)c1ccccc1Cl,403 and 296

# Same assay, conditions: human, 12 h, 10 µM, compound concentration 10 uM
SMILES,Population Apoptotic (%),Population Fragmented Nuclei (%),Population Healthy Nuclei (%),Population Hoechst High Intensity Objects (%),Population Membrane Permeable-Phenotype (%),Population Mitochondria Different-Phenotype (%),Population Mitotic Cells (%),Population Normal (%),Population Pyknosed Nuclei (%),Population Tubulin-Different-Phenotype (%)
C[C@@H]1C[C@H]2[C@@H]3CCC4=CC(=O)C=C[C@]4(C)[C@@]3(F)[C@@H](O)C[C@]2(C)[C@@]1(O)C(=O)CO [DEXAMETHASONE],37% and 44%,7% and 5%,79% and 81%,6% and 14%,0,44% and 69%,62% and 55%,93% and 85%,13%,33% and 39%
N[C@](CC1c2ccccc2Oc2ccccc21)(C(=O)O)[C@H]1C[C@@H]1C(=O)O,32%,9% and 4%,78% and 81%,8% and 7%,0,40% and 66%,67%,91% and 92%,12% and 13%,23% and 31%
Cc1noc(-c2ccc(-c3ccc(CC(=O)O)cc3)cc2)c1NC(=O)O[C@H](C)c1ccccc1Cl,51% and 41%,11% and 8%,68% and 72%,7% and 14%,0,72% and 69%,48% and 58%,92% and 85%,20% and 18%,65% and 34%

# Same assay, conditions: human, 12 h, 10 µM, compound concentration 10 uM
row,SMILES,Total Cell Count
1,C[C@@H]1C[C@H]2[C@@H]3CCC4=CC(=O)C=C[C@]4(C)[C@@]3(F)[C@@H](O)C[C@]2(C)[C@@]1(O)C(=O)CO [DEXAMETHASONE],374 and 436
2,N[C@](CC1c2ccccc2Oc2ccccc21)(C(=O)O)[C@H]1C[C@@H]1C(=O)O,381 and 382
3,Cc1noc(-c2ccc(-c3ccc(CC(=O)O)cc3)cc2)c1NC(=O)O[C@H](C)c1ccccc1Cl,295 and 341

# Same assay, conditions: human, 24 h, 1 µM, compound concentration 1 uM
SMILES,Population Apoptotic (%),Population Fragmented Nuclei (%),Population Healthy Nuclei (%),Population Hoechst High Intensity Objects (%),Population Membrane Permeable-Phenotype (%),Population Mitochondria Different-Phenotype (%),Population Mitotic Cells (%),Population Normal (%),Population Pyknosed Nuclei (%),Population Tubulin-Different-Phenotype (%)
C[C@@H]1C[C@H]2[C@@H]3CCC4=CC(=O)C=C[C@]4(C)[C@@]3(F)[C@@H](O)C[C@]2(C)[C@@]1(O)C(=O)CO [DEXAMETHASONE],31% and 42%,9% and 12%,78% and 79%,4% and 7%,0%,30% and 45%,68% and 57%,95% and 92%,12% and 8%,17%
N[C@](CC1c2ccccc2Oc2ccccc21)(C(=O)O)[C@H]1C[C@@H]1C(=O)O,21% and 38%,8% and 9%,81% and 84%,3% and 5%,1% and 0%,24% and 30%,78% and 61%,96% and 94%,10% and 6%,15% and 16%
Cc1noc(-c2ccc(-c3ccc(CC(=O)O)cc3)cc2)c1NC(=O)O[C@H](C)c1ccccc1Cl,22% and 40%,10% and 9%,79% and 80%,5% and 7%,0%,23% and 42%,77% and 60%,94% and 92%,9%,17% and 20%

# Same assay, conditions: human, 24 h, 1 µM, compound concentration 1 uM
row,SMILES,Total Cell Count
1,C[C@@H]1C[C@H]2[C@@H]3CCC4=CC(=O)C=C[C@]4(C)[C@@]3(F)[C@@H](O)C[C@]2(C)[C@@]1(O)C(=O)CO [DEXAMETHASONE],569 and 499
2,N[C@](CC1c2ccccc2Oc2ccccc21)(C(=O)O)[C@H]1C[C@@H]1C(=O)O,629 and 368
3,Cc1noc(-c2ccc(-c3ccc(CC(=O)O)cc3)cc2)c1NC(=O)O[C@H](C)c1ccccc1Cl,570 and 378

# Same assay, conditions: human, 24 h, 10 µM, compound concentration 10 uM
SMILES,Population Apoptotic (%),Population Fragmented Nuclei (%),Population Healthy Nuclei (%),Population Hoechst High Intensity Objects (%),Population Membrane Permeable-Phenotype (%),Population Mitochondria Different-Phenotype (%),Population Mitotic Cells (%),Population Normal (%),Population Pyknosed Nuclei (%),Population Tubulin-Different-Phenotype (%)
C[C@@H]1C[C@H]2[C@@H]3CCC4=CC(=O)C=C[C@]4(C)[C@@]3(F)[C@@H](O)C[C@]2(C)[C@@]1(O)C(=O)CO [DEXAMETHASONE],36% and 44%,8% and 9%,74% and 79%,6% and 15%,0%,30% and 43%,63% and 56%,93% and 84%,16% and 11%,29% and 22%
N[C@](CC1c2ccccc2Oc2ccccc21)(C(=O)O)[C@H]1C[C@@H]1C(=O)O,29% and 40%,10% and 6%,79% and 82%,5%,0%,30% and 41%,70% and 59%,94%,10% and 11%,17% and 16%
Cc1noc(-c2ccc(-c3ccc(CC(=O)O)cc3)cc2)c1NC(=O)O[C@H](C)c1ccccc1Cl,39% and 32%,7% and 9%,76% and 75%,8% and 16%,1% and 0%,58% and 53%,60% and 68%,91% and 83%,16% and 15%,47% and 38%

# Same assay, conditions: human, 24 h, 10 µM, compound concentration 10 uM
row,SMILES,Total Cell Count
1,C[C@@H]1C[C@H]2[C@@H]3CCC4=CC(=O)C=C[C@]4(C)[C@@]3(F)[C@@H](O)C[C@]2(C)[C@@]1(O)C(=O)CO [DEXAMETHASONE],453 and 513
2,N[C@](CC1c2ccccc2Oc2ccccc21)(C(=O)O)[C@H]1C[C@@H]1C(=O)O,510 and 471
3,Cc1noc(-c2ccc(-c3ccc(CC(=O)O)cc3)cc2)c1NC(=O)O[C@H](C)c1ccccc1Cl,352 and 390

# Same assay, conditions: human, 48 h, 1 µM, compound concentration 1 uM
SMILES,Population Apoptotic (%),Population Fragmented Nuclei (%),Population Healthy Nuclei (%),Population Hoechst High Intensity Objects (%),Population Membrane Permeable-Phenotype (%),Population Mitochondria Different-Phenotype (%),Population Mitotic Cells (%),Population Normal (%),Population Pyknosed Nuclei (%),Population Tubulin-Different-Phenotype (%)
C[C@@H]1C[C@H]2[C@@H]3CCC4=CC(=O)C=C[C@]4(C)[C@@]3(F)[C@@H](O)C[C@]2(C)[C@@]1(O)C(=O)CO [DEXAMETHASONE],30% and 27%,15%,77% and 78%,1% and 3%,1% and 0%,18% and 27%,69% and 72%,98% and 96%,7% and 6%,12% and 15%
N[C@](CC1c2ccccc2Oc2ccccc21)(C(=O)O)[C@H]1C[C@@H]1C(=O)O,12% and 17%,11% and 12%,80% and 81%,2% and 1%,2% and 0%,15% and 17%,87% and 82%,97% and 98%,7% and 6%,13% and 10%
Cc1noc(-c2ccc(-c3ccc(CC(=O)O)cc3)cc2)c1NC(=O)O[C@H](C)c1ccccc1Cl,17% and 35%,11% and 12%,82% and 76%,4%,1% and 0%,20% and 34%,82% and 64%,95%,5% and 10%,14% and 21%

# Same assay, conditions: human, 48 h, 1 µM, compound concentration 1 uM
row,SMILES,Total Cell Count
1,C[C@@H]1C[C@H]2[C@@H]3CCC4=CC(=O)C=C[C@]4(C)[C@@]3(F)[C@@H](O)C[C@]2(C)[C@@]1(O)C(=O)CO [DEXAMETHASONE],915 and 685
2,N[C@](CC1c2ccccc2Oc2ccccc21)(C(=O)O)[C@H]1C[C@@H]1C(=O)O,1040 and 654
3,Cc1noc(-c2ccc(-c3ccc(CC(=O)O)cc3)cc2)c1NC(=O)O[C@H](C)c1ccccc1Cl,930 and 494

# Same assay, conditions: human, 48 h, 10 µM, compound concentration 10 uM
SMILES,Population Apoptotic (%),Population Fragmented Nuclei (%),Population Healthy Nuclei (%),Population Hoechst High Intensity Objects (%),Population Membrane Permeable-Phenotype (%),Population Mitochondria Different-Phenotype (%),Population Mitotic Cells (%),Population Normal (%),Population Pyknosed Nuclei (%),Population Tubulin-Different-Phenotype (%)
C[C@@H]1C[C@H]2[C@@H]3CCC4=CC(=O)C=C[C@]4(C)[C@@]3(F)[C@@H](O)C[C@]2(C)[C@@]1(O)C(=O)CO [DEXAMETHASONE],25% and 50%,15% and 16%,76%,3% and 6%,0%,18% and 28%,75% and 49%,96% and 93%,7%,14% and 19%
N[C@](CC1c2ccccc2Oc2ccccc21)(C(=O)O)[C@H]1C[C@@H]1C(=O)O,28% and 42%,13%,78% and 80%,2% and 4%,0%,17% and 25%,71% and 57%,97% and 95%,8% and 6%,8% and 12%
Cc1noc(-c2ccc(-c3ccc(CC(=O)O)cc3)cc2)c1NC(=O)O[C@H](C)c1ccccc1Cl,38% and 46%,10% and 13%,79% and 74%,6% and 10%,0% and 1%,40% and 35%,61% and 53%,93% and 89%,10% and 11%,33% and 25%

# Same assay, conditions: human, 48 h, 10 µM, compound concentration 10 uM
row,SMILES,Total Cell Count
1,C[C@@H]1C[C@H]2[C@@H]3CCC4=CC(=O)C=C[C@]4(C)[C@@]3(F)[C@@H](O)C[C@]2(C)[C@@]1(O)C(=O)CO [DEXAMETHASONE],760 and 756
2,N[C@](CC1c2ccccc2Oc2ccccc21)(C(=O)O)[C@H]1C[C@@H]1C(=O)O,789 and 687
3,Cc1noc(-c2ccc(-c3ccc(CC(=O)O)cc3)cc2)c1NC(=O)O[C@H](C)c1ccccc1Cl,445 and 508
